In ChEMBL document CHEMBL4184228, “Reversed isoniazids: Design, synthesis and evaluation against Mycobacterium tuberculosis” (Bioorg Med Chem, 2018):
In brackets after ≈: the same amount, converted by molar mass. Activity calls are given as the source filed them.

What was measured:
[1] = system: Mycobacterium tuberculosis; experiment: Antimycobacterial activity against XDR Mycobacterium tuberculosis isolate X_60 by two fold serial dilution based fluorescence assay; type: functional
Method in brief: (§1)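 MGIT 960 (BACTEC) broth assay in 7H9 with 1% OADC and 0.05% Tween 80. Compounds are 10 mM DMSO stocks, two-fold serially diluted, final DMSO ≤1.2%, top concentration 10 µM. Tubes incubated at 37°C with growth units read daily. MIC99 is set against a 1% drug-free growth control tube.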

[2] = system: Mycobacterium tuberculosis; experiment: Antimycobacterial activity against XDR Mycobacterium tuberculosis isolate TT149 at 10 uM by two fold serial dilution based fluorescence assay; type: functional; method in brief: as §1
[3] = system: Mycobacterium tuberculosis; experiment: Antimycobacterial activity against XDR Mycobacterium tuberculosis isolate X_61 by two fold serial dilution based fluorescence assay; type: functional; method in brief: as §1
[4] = system: Mycobacterium tuberculosis; experiment: Antimycobacterial activity against Mycobacterium tuberculosis H37Rv by two fold serial dilution based fluorescence assay; type: functional; method in brief: as §1
[5] = system: Mycobacterium tuberculosis; experiment: Antimycobacterial activity against XDR Mycobacterium tuberculosis isolate X_3 at 10 uM by two fold serial dilution based fluorescence assay; type: functional; method in brief: as §1
CHO = experiment: Cytotoxicity against CHO cells; type: cell-based; settings: Cricetulus griseus
[6] = Cytotoxicity against human THP1 cells assessed as decrease in cell viability after 24 hrs by MTT assay; type: cell-based; settings: THP-1 cells
Method in brief: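 THP-1 cells at 1.5 x 10^4/well are exposed to a range of compound concentrations for 24 h. MTT is then added for 4 h at 37°C, followed by solubilisation buffer for 30 min. A570 is read. Cytotoxicity % = 100 − [100 × (OD with drug/OD without drug)]. An IC20 cut-off is used to set concentrations for the macrophage work.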

Compound	MIC99 [1] [µM]	Activity [2]	MIC99 [3] [µM]	MIC99 [4] [µM]	Activity [5]	IC50 (CHO) [µM]	IC20 at 24 h [6] [µM]	MIC99 [2] [µM]	MIC99 [5] [µM]
O=C(NNCCCN1CCC(=C2c3ccccc3Sc3ccc(Cl)cc32)CC1)c1ccncc1	> 10	inactive	2.5 (≈ 1.23 µg/mL)	0.625 (≈ 0.307 µg/mL)	inactive	296			
O=C(NNCCCN1CCN(C2c3ccccc3CCc3ccccc32)CC1)c1ccncc1		inactive		5 (≈ 2.28 µg/mL)	inactive				
O=C(NNCCCN1CCC(N2c3ccccc3Sc3ccccc32)CC1)c1ccncc1	> 10	inactive	2.5 (≈ 1.15 µg/mL)	5 (≈ 2.3 µg/mL)	inactive	122			
O=C(NNCCCN1CCN(CC(O)(c2ccccc2)c2ccccc2)CC1)c1ccncc1	> 10	inactive	5 (≈ 2.3 µg/mL)	1.25 (≈ 0.574 µg/mL)	inactive	174			
O=C(NNCCCN1CCC(N2c3ccccc3Sc3ccc(Cl)cc32)CC1)c1ccncc1	> 10	inactive	> 10	1 (≈ 0.494 µg/mL)	inactive	37.4	2.2		
NNC(=O)c1ccncc1 [ISONIAZID]	> 10		2.5 (≈ 0.343 µg/mL)	0.73 (≈ 0.1 µg/mL)		> 100	> 100	> 10	> 10
O=C(NNCCCN1CCC(=C2c3ccccc3Sc3ccccc32)CC1)c1ccncc1	> 10	inactive	2.5 (≈ 1.14 µg/mL)	1.25 (≈ 0.571 µg/mL)	inactive	152			
O=C(NNCCCN1CCN(C(c2ccccc2)c2ccccc2)CC1)c1ccncc1	> 10	inactive	5 (≈ 2.15 µg/mL)	5 (≈ 2.15 µg/mL)	inactive	48.1			
O=C(NNCCCN1c2ccccc2CCc2ccccc21)c1ccncc1		inactive		1 (≈ 0.372 µg/mL)	inactive		> 100		
O=C(NNCCCNCCCN1c2ccccc2Sc2ccccc21)c1ccncc1		inactive		5 (≈ 2.17 µg/mL)	inactive				
O=C(NNCCCN1c2ccccc2Sc2ccccc21)c1ccncc1		inactive		1 (≈ 0.376 µg/mL)	inactive		> 100		
O=C(NNCCCNCCCN1c2ccccc2Sc2ccc(Cl)cc21)c1ccncc1		inactive		5 (≈ 2.34 µg/mL)	inactive				
O=C(NNCCCN1c2ccccc2Sc2ccccc21)c1ccccc1		inactive		> 10	inactive		> 100		
O=C(NNCCCN1CCN(C(c2ccccc2)(c2ccccc2)c2ccccc2)CC1)c1ccncc1	2.5 (≈ 1.26 µg/mL)	inactive	2.5 (≈ 1.26 µg/mL)	1.25 (≈ 0.632 µg/mL)	inactive	97.6			
O=C(NNCCCN1c2ccccc2Sc2ccc(Cl)cc21)c1ccccc1		inactive		> 10	inactive		> 100		
O=C(NNCCCN1c2ccccc2Sc2ccc(Cl)cc21)c1ccncc1		inactive		0.25 (≈ 0.103 µg/mL)	inactive		24.4		
O=C(NNCCCN1CCC(=C2c3ccccc3C=Cc3ccccc32)CC1)c1ccncc1	> 10	inactive	5 (≈ 2.25 µg/mL)	1.25 (≈ 0.563 µg/mL)	inactive	148			
CN(C)CCCN1c2ccccc2Sc2ccc(Cl)cc21 [CHLORPROMAZINE]							4		
